Data published in the RNAGym collection of RNA variant scans (doi:10.1126/science.aae0568).
Fewer inactive variants are shown than the library holds.

B1: tRNA (parent)
chain: GUUCCGUUGGCGUAAUGGUAACGCGUCUCCCUCCUAAGGAGAAGACUGCGGGUUCGAGUCCCGUACGGAACG

Variants of: B1
Experiment: yeast fitness relative to wild type (ratio to wild type); higher = fitter; tRNA-Arg(CCU), competitive growth, 37 C, YPD
How it was run: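 Variants of the tRNA-Arg(CCU) gene were chemically synthesised with a 3% per-site mutation rate across 69 sites and placed at the native genomic locus in Saccharomyces cerevisiae. Six parallel replicates of the pooled strains were competed in YPD at 37°C for 24 hours, and gene amplicons from the start and end populations were read by 100-nucleotide paired-end sequencing. Darwinian fitness relative to wild type was derived from changes in genotype frequencies. Genotypes required ≥ 100 starting reads, and estimates < 0.5 were set to 0.5.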

Row | Variant | yeast fitness
1 | GUUCCGUUGGCGUUAUGGUAACGCGUAUCCCUUCUAAGGAGAAGACCGUGAGUUCGAGUCCCGUACGGAACG [A14U C27A C33U U47C C49U G51A] | ≤ 0.5
2 | GUUCCGUUGGCGUUAUGGUAACGCGUGUCCCUCCUAAGGAGAAGACUGCGGGUUCGAGUCCCGUACGGAACG [A14U C27G] | 0.611
3 | GUUCCGUUGGCGUUAUGGUAACGCGUGUCCCUCCUGAGGAGAAGACUGCGGCUUCGAGUCACGUACGGAACG [A14U C27G A36G G52C C61A] | ≤ 0.5
4 | GUUCCGUUGGCGUUAUGGUAACGCGUGUCCCUCCUAUGGAGAAGACUGCGGGUUCGAGUCCCGUACGGAACG [A14U C27G A37U] | ≤ 0.5
5 | GUUCCGUUGGCGUUAUGGUAACGCGUGUCCCUCCUAAGGAGAAGACUGCGGAUUCGAGUUCCGUACGGAACG [A14U C27G G52A C60U] | ≤ 0.5
6 | GUUCCGUUGGCGUUAUGGUAACGCGUUUCCCUCCUAAGGAGAAGACUGCGGGUUCGAGUCCCGUACGGGACG [A14U C27U A69G] | ≤ 0.5
7 | GUUCCGUUGGCGUUAUGGUAACGCGUUUCCCUCCUAAGGAGAAGACUGCGGGUUGGAGUCCCGUACGAAACG [A14U C27U C55G G68A] | ≤ 0.5
8 | GUUCCGUUGGCGUUAUGGUAACGCGUUUCCCUCCUAAGGAGAAGACUGCGGGUUCGAGUCCCGUAGGGAACG [A14U C27U C66G] | ≤ 0.5
9 | GUUCCGUUGGCGUUAUGGUAACGCGUCUGCCUCCUAAGGAGAAGACUGCGGGUUCGAGUCCCGUACGGAACG [A14U C29G] | 0.692
10 | GUUCCGUUGGCGUUAUGGUAACGCGUCUGCCUCCUAAGGAGAAGACUGCGGGUUCGGGGCCGGUAUGGAACG [A14U C29G A57G U59G C62G C66U] | ≤ 0.5
11 | GUUCCGUUGGCGUUAUGGUAACGCGUCUGCCUCCUAAGGAGAAGACUGCGGGCGCGAGUCCCGUACGGAACG [A14U C29G U53C U54G] | 0.571
12 | GUUCCGUUGGCGUUAUGGUAACGCGUCUUCCUCCUAAGGAGAAGACUGCGGGUUCGAGUCCCGUACGGAACG [A14U C29U] | 0.64
13 | GUUCCGUUGGCGUUAUGGUAACGCGUCUUCCUCCUAUGGAGAAGAUUGCGGGUUCGAGGCCCGUACGGAACG [A14U C29U A37U C46U U59G] | ≤ 0.5
14 | GUUCCGUUGGCGUUAUGGUAACGCGUCUUCCUCCUAUGGAGAAGACUGCGGGUUCGAGUCCCGUAUGGAACG [A14U C29U A37U C66U] | ≤ 0.5
15 | GUUCCGUUGGCGUUAUGGUAACGCGUCUUCCUCCUAUGGAGAAGACUGCAGGUUCGAGUCCCGUACGGAACG [A14U C29U A37U G50A] | ≤ 0.5
16 | GUUCCGUUGGCGUUAUGGUAACGCGUCUUACUCCUAAGGAGAAGCCUGCGGGUUCGAGUCCCGUACGGAACG [A14U C29U C30A A45C] | ≤ 0.5
17 | GUUCCGUUGGCGUUAUGGUAACGCGUCUUCCUCCUAAGGAGAAGACUGCGGGUUUGAGUCCCGUACGGGACG [A14U C29U C55U A69G] | ≤ 0.5
18 | GUUCCGUUGGCGUUAUGGUAACGCGUCUUCCGCCUAAGGAGAAGACUGCGGGUUCGUGUCCCGUACGGAACG [A14U C29U U32G A57U] | ≤ 0.5
19 | GUUCCGUUGGCGUUAUGGUAACGCGUCUCACUCCUAAGGAGAAGACUGCGGGUUCGAGUCCCGUCCGGAACG [A14U C30A A65C] | ≤ 0.5

Row | Variant | yeast fitness
20 | GUUCCGUUGGCGUUAUGGUAACGCGUCUCACUCCUAAGGAGAAGAUUGCGGGUUCGAGUCCAGUACGGAACG [A14U C30A C46U C62A] | ≤ 0.5
21 | GUUCCGUUGGCGUUAUGGUAACGCGUCUCACUCCUAAGGAGAAGACUGCGGGUUCGAGUCCCGUAUGGAACG [A14U C30A C66U] | 0.547
22 | GUUCCGUUGGCGUUAUGGUAACGCGUCUCACUCCUAAAGAGAAGACUGCGGGUUAGAGUCCCGUCCGGAACG [A14U C30A G38A C55A A65C] | ≤ 0.5
23 | GUUCCGUUGGCGUUAUGGUAACGCGUCUCGCUCCUAAGGAGAAGACUGCGGGUUCGAGUCCCGUACGGAACG [A14U C30G] | 0.516
24 | GUUCCGUUGGCGUUAUGGUAACGCGUCUCUCUCUUAAGGAGAAGUCUGCGGGUUCGAGUCCCGUACGGAACG [A14U C30U C34U A45U] | ≤ 0.5
25 | GUUCCGUUGGCGUUAUGGUAACGCGUCUCUCUCCUAAGGAGAAGACUGCGGGUUCGAGUACCGUAUGGAACG [A14U C30U C60A C66U] | 0.618
26 | GUUCCGUUGGCGUUAUGGUAACGCGUCUCUCUCCUAAGGAGAAGACUGCGGGUUCGAGUCCGGUGCGCAACG [A14U C30U C62G A65G G68C] | ≤ 0.5
27 | GUUCCGUUGGCGUUAUGGUAACGCGUCUCUCUCCUAAGGAGAAGACUGCGGGUUCGACUACCGUACGGAACG [A14U C30U G58C C60A] | ≤ 0.5
28 | GUUCCGUUGGCGUUAUGGUAACGCGUCUCCGUCCUAAAGAGAAGACUGCGGGUUCGAGUCCCGUACGGAACG [A14U C31G G38A] | 0.657
29 | GUUCCGUUGGCGUUAUGGUAACGCGUCUCCGUCCUAAAGAGAAGACUGCGGGUUCGAGUCCCGUAUGGAACG [A14U C31G G38A C66U] | ≤ 0.5
30 | GUUCCGUUGGCGUUAUGGUAACGCGUCUCCUUCCUAAGGAGAAGACUGCGGGUUUGAGUCCCGUACGAAACG [A14U C31U C55U G68A] | 0.618
31 | GUUCCGUUGGCGUUAUGGUAACGCGUCUCCUUCCUAAGGAGAAGACUGCGAGUUCGAGUCCCCUACGGAACG [A14U C31U G51A G63C] | ≤ 0.5
32 | GUUCCGUUGGCGUUAUGGUAACGCGUCUCCCUGCUAGGGCGAAGACUGGGGGUUCGAGUCCCGUACCGAACG [A14U C33G A37G A40C C49G G67C] | ≤ 0.5
33 | GUUCCGUUGGCGUUAUGGUAACGCGUCUCCCUCAUAAGGAGAAGAUUGCGGGUUCGAGUCCCGUACGGAACG [A14U C34A C46U] | ≤ 0.5
34 | GUUCCGUUGGCGUUAUGGUAACGCGUCUCCCUCGUAAGGAGAAGACUGCGGGUUCGAGUCCCGUACGGAACG [A14U C34G] | ≤ 0.5
35 | GUUCCGUUGGCGUUAUGGUAACGCGUCUCCCUCGUACGGAGAAGACUGCUGGUUCGAGUCCUGUACGGAACG [A14U C34G A37C G50U C62U] | ≤ 0.5
36 | GUUCCGUUGGCGUUAUGGUAACGCGUCUCCCUCGUAAGGAGACGACUGCGGGUUCGAGUCCCGUACGGAUCG [A14U C34G A43C A70U] | ≤ 0.5
37 | GUUCCGUUGGCGUUAUGGUAACGCGUCUCCCUCGUAAGGAGAAGACUGCGGGUUCGAGUCGCGUACGGAACG [A14U C34G C61G] | ≤ 0.5
